Source: ChEMBL document CHEMBL4316609, “Chemical synthesis and functional characterization of a new class of ceramide analogues as anti-cancer agents” (Bioorg Med Chem, 2019)
pIC50: −log10 of the molar value.

What was measured:
Type in all cases: functional, cell-based
SW-620 = assay: Cytotoxicity against human SW620 cells measured after 48 hrs by MTT assay; conditions: SW-620, 48 h
Outline: (§1)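 Seeded at 7x10^3 cells/well and allowed 24 h to attach. Compounds added at final 0 to 200 μM and incubated 48 h. Viability read by MTT. IC50 taken as the concentration giving 50% growth inhibition; mean ± SD, N = 4.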

[1] = Cytotoxicity against human SA cells measured after 48 hrs by MTT assay; conditions: +SA cell; outline: as §1
MCF7 = assay: Cytotoxicity against human MCF7 cells measured after 48 hrs by MTT assay; conditions: MCF7, 48 h; outline: as §1
SiHa = assay: Cytotoxicity against human SiHa cells measured after 48 hrs by MTT assay; outline: as §1
HepG2 = assay: Cytotoxicity against human HepG2 cells measured after 48 hrs by MTT assay; conditions: HepG2, 48 h; outline: as §1
A-431 = assay: Cytotoxicity against human A431 cells measured after 48 hrs by MTT assay; conditions: A-431, 48 h; outline: as §1

Structure (SMILES)	pIC50 (SW-620)	pIC50 [1]	pIC50 (MCF7)	pIC50 (SiHa)	pIC50 (HepG2)	pIC50 (A-431)
CCCCCCCCCCCCCCCCCCNC(=O)[C@@H](NS(=O)(=O)c1cccs1)[C@@H](C)O	< 3.70	< 3.70	< 3.70	–	–	–
CCCCCCCCCCCCCCNC(=O)[C@@H](NS(=O)(=O)c1cccs1)[C@@H](C)O	4.74	4.94	4.73	4.69	4.67	4.66
CCCCCCCCCCCCCCNC(=O)[C@@H](NC(=O)c1ccccc1)[C@@H](C)O	3.70	4.25	4.61	–	4.27	–
CCCCCCCCNC(=O)[C@@H](NC(=O)c1nccc2ccccc12)[C@@H](C)O	4.17	4.64	4.20	4.18	4.05	4.57
CCCCCCCCCCCCCCNC(=O)[C@@H](NC(=O)c1cc2ccccc2o1)[C@@H](C)O	4.57	5.02	4.63	4.85	4.63	4.70
CCCCCCCCCCCCNC(=O)[C@@H](NC(=O)c1cc2ccccc2o1)[C@@H](C)O	4.67	4.98	4.68	4.89	4.64	4.70
CCCCCCCCCCCCNC(=O)[C@@H](NS(=O)(=O)c1ccc(C)cc1)[C@@H](C)O	4.59	4.56	4.51	4.50	4.59	4.60
CCCCCCCCCCCCCCCCCCNC(=O)[C@@H](NC(=O)c1cc2ccccc2[nH]1)[C@@H](C)O	4.63	4.45	4.45	4.53	4.05	4.09
CCCCCCCCCCCCCCCCCCNC(=O)[C@@H](NC(=O)c1ccco1)[C@@H](C)O	< 3.70	4.28	4.67	4.87	4.37	4.70
CCCCCCCCCCCCCCNC(=O)[C@@H](NC(=O)c1cc2ccccc2[nH]1)[C@@H](C)O	4.82	4.92	4.82	4.85	4.98	4.91
CCCCCCCCNC(=O)[C@@H](NC(=O)c1ccccc1)[C@@H](C)O	3.70	4.46	–	–	–	4.21
CCCCCCCCNC(=O)[C@@H](NC(=O)c1ccco1)[C@@H](C)O	3.70	4.19	4.04	–	–	4.19
CCCCCCCCCCCCCCNC(=O)[C@@H](NC(=O)c1cccs1)[C@@H](C)O	4.11	4.67	4.44	4.20	4.05	4.58
CCCCCCCCCCCCCCCCCCNC(=O)[C@@H](NC(=O)c1cc2ccccc2o1)[C@@H](C)O	< 3.70	–	–	–	–	4.10
CCCCCCCCCCCCCCCCCCNC(=O)[C@@H](NC(=O)c1cccs1)[C@@H](C)O	3.70	4.27	4.59	–	4.04	4.48
CCCCCCCCCCCCCCNC(=O)[C@@H](NC(=O)/C=C/c1ccccc1)[C@@H](C)O	3.70	4.09	4.19	4.45	–	4.19
CCCCCCCCCCCCCCNC(=O)[C@@H](NC(=O)c1nccc2ccccc12)[C@@H](C)O	4.52	4.61	4.64	4.67	4.54	4.64
CCCCCCCCCCCCNC(=O)[C@@H](NC(=O)c1cc2ccccc2n1C)[C@@H](C)O	< 3.70	4.50	4.50	–	–	–

Structure (SMILES)	pIC50 (SW-620)	pIC50 [1]	pIC50 (MCF7)	pIC50 (SiHa)	pIC50 (HepG2)	pIC50 (A-431)
CCCCCCCCCCCCCCCCCCNC(=O)[C@@H](NC(=O)Cc1c[nH]c2ccccc12)[C@@H](C)O	–	4.26	4.43	4.18	4.24	4.50
C/C=C/C=C/C(=O)N[C@H](C(=O)NCCCCCCCCCCCCCCCCCC)[C@@H](C)O	3.70	< 3.70	4.10	< 3.70	3.55	3.73
CCCCCCCCCCCCCCCCCCNC(=O)[C@@H](NC(=O)c1cc2ccccc2n1C)[C@@H](C)O	3.91	4.44	4.44	–	–	4.21
CCCCCCCCCCCCNC(=O)[C@@H](NC(=O)/C=C/c1ccccc1)[C@@H](C)O	3.70	–	–	–	–	–
CCCCCCCCCCCCCCCCCCNC(=O)[C@@H](NS(=O)(=O)c1ccc(C)cc1)[C@@H](C)O	4.49	4.32	4.22	4.53	4.12	4.47
CCCCCCCCCCCCCCCCCCNC(=O)[C@@H](NS(=O)(=O)c1ccc2ccccc2c1)[C@@H](C)O	4.61	4.67	4.56	4.70	4.70	4.63
CCCCCCCCCCCCNC(=O)[C@@H](NS(=O)(=O)c1cccs1)[C@@H](C)O	4.55	4.70	4.72	4.51	4.59	4.66
CCCCCCCCCCCCNC(=O)[C@@H](NC(=O)c1cc2ccccc2[nH]1)[C@@H](C)O	4.73	4.91	4.91	4.67	4.92	4.99
CCCCCCCCCCCCCCNC(=O)[C@@H](NC(=O)c1ccco1)[C@@H](C)O	3.70	–	–	–	–	–
CCCCCCCCNC(=O)[C@@H](NC(=O)/C=C/c1ccccc1)[C@@H](C)O	4.21	4.59	4.46	4.38	4.26	4.44
C/C=C/C=C/C(=O)N[C@H](C(=O)NCCCCCCCCCCCC)[C@@H](C)O	3.70	–	4.43	–	–	–
CCCCCCCCCCCCCCCCCCNC(=O)[C@@H](NC(=O)/C=C/c1ccccc1)[C@@H](C)O	3.70	4.33	4.41	4.44	–	–
CCCCCCCCCCCCNC(=O)[C@@H](NC(=O)c1cccs1)[C@@H](C)O	4.53	4.63	4.52	4.62	4.52	4.78
C/C=C/C=C/C(=O)N[C@H](C(=O)NCCCCCCCCCCCCCC)[C@@H](C)O	3.70	–	4.56	–	–	–
CCCCCCCCCCCCCCCCCCNC(=O)[C@@H](NC(=O)c1ccccc1)[C@@H](C)O	3.70	< 3.40	4.50	4.42	–	–
CCCCCCCCCCCCCCCCCCNC(=O)[C@@H](N)[C@@H](C)O	4.67	< 3.70	4.56	4.40	4.35	4.67
CCCCCCCCCCCCNC(=O)[C@@H](NC(=O)Cc1c[nH]c2ccccc12)[C@@H](C)O	4.66	4.70	4.81	4.87	4.65	4.63
